These results are taken from ChEMBL document CHEMBL1138430, “Novel tetrahydroisoquinolines are histamine H3 antagonists and serotonin reuptake inhibitors” (Bioorg Med Chem Lett, 2007).

The nature of series [1]: Volume of distribution at steady state in po and iv dosed rat. The settings on record: in vivo, read-out: Vdss. In kind it is ADME, organism-based.
The test system of series [2] is Rattus norvegicus. Nature of the series: Ex vivo receptor occupancy at histamine H3 receptor in rat at 0.3 mg/kg, sc. The format is functional. The settings on record: route subcutaneous. Put shortly: (§1)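 Ex vivo receptor occupancy was measured in rat brain at SERT and at the H3 receptor after a single subcutaneous dose. Brain drug concentrations were determined alongside occupancy.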

The subject of series [3] is Voltage-gated calcium channel. Briefly: Binding affinity for calcium channel at 1 uM. The settings on record: human. The format is protein-complex assay.
Series [4] deals with T1, Neuromedin-K receptor (Homo sapiens) (UniProt P29371).
T1 sequence (whole entry): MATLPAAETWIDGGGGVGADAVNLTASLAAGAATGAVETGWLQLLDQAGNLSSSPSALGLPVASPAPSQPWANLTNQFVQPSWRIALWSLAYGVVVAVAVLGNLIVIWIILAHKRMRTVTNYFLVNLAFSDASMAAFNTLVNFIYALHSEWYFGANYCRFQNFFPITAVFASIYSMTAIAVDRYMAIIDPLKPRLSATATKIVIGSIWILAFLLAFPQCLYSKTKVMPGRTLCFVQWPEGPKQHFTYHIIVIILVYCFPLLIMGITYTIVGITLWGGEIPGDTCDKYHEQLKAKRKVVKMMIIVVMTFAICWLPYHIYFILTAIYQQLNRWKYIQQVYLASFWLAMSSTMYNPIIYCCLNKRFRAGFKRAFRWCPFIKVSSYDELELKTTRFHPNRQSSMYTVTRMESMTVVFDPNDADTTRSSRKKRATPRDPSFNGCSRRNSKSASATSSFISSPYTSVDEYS
Briefly: Binding affinity at NK3 receptor at 1 uM.

Series [5] concerns the target Sodium-dependent dopamine transporter (Homo sapiens, UniProt Q01959). Briefly: Inhibition of [3H]WIN-uptake in human DAT expressed in CHO cells. The format is cell-based. Put shortly: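 Human DAT expressed in CHO cells; membranes were incubated on ice for 2 h with 10.9 nM [3H]-WIN 35,428, then harvested by rapid filtration. Nonspecific binding was defined with GBR-12909. Ki values are means of at least three experiments run in triplicate, with SEM.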

For series [6], the system named is Brain. Briefly: Drug level in rat brain at 0.3 mg/kg, sc. In kind it is ADME, organism-based. Particulars: in vivo, read-out: Drug uptake. Set-up: dose 0.3 mg/kg, route subcutaneous.
Series [7] is described as follows: Plasma clearance in po and iv dosed rat. The format is ADME, organism-based.
The target in series [8] is T2, Histamine H3 receptor (Homo sapiens, UniProt Q9Y5N1). Nature of the series: Antagonist activity at human histamine H3 receptor. In kind it is functional. Particulars: read-out: pA2 (converted).
T2 sequence (Q9Y5N1 whole entry): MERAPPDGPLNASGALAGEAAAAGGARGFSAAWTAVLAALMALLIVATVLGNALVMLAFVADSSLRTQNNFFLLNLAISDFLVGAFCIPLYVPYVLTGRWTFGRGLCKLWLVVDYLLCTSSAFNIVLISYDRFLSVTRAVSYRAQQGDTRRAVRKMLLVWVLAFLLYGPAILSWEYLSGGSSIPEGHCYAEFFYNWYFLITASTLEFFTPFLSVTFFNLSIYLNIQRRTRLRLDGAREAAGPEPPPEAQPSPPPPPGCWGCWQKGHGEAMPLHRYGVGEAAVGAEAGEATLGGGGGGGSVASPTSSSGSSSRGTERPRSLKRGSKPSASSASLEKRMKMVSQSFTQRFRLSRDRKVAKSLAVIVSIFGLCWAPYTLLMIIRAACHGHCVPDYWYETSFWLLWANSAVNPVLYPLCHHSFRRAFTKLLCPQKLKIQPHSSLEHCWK
Series [9] concerns Voltage-gated potassium channel. Briefly: Binding affinity for potassium channel at 1 uM. The format is protein assay. The settings on record: human.
Series [10] concerns the target T2, Histamine H3 receptor. Briefly: Binding affinity at human histamine H3 receptor.
In series [11] the target is T3, Muscarinic acetylcholine receptor M2 (Homo sapiens) (UniProt P08172).
T3 sequence (whole entry): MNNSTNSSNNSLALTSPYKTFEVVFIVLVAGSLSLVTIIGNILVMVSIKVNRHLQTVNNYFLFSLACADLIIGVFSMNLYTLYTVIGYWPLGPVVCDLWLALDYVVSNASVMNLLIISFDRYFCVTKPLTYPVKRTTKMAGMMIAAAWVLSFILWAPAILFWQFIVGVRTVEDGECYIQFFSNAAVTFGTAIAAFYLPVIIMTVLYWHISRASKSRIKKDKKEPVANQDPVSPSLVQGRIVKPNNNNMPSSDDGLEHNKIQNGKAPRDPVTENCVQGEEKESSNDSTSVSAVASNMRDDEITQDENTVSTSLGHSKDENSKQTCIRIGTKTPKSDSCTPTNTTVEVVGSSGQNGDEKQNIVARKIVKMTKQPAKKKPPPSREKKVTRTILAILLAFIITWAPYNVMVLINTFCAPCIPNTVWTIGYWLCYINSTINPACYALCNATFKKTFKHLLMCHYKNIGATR
Briefly: Binding affinity at muscarinic M2 receptor at 1 uM.

The nature of series [12]: Bioavailability in po dosed rat. In kind it is ADME, organism-based. Particulars: in vivo.
Series [13] has as its system Rattus norvegicus. Briefly: Ex vivo receptor occupancy at SERT in rat at 0.3 mg/kg, sc. In kind it is functional. Particulars: route subcutaneous. Put shortly: as §1
For series [14], the target named is Sodium-dependent noradrenaline transporter (Homo sapiens, UniProt P23975). Nature of the series: Inhibition of [3H]nisoxetine uptake in human NET expressed in MDCK cells. In kind it is cell-based.
Chain of Sodium-dependent noradrenaline transporter (P23975 whole entry): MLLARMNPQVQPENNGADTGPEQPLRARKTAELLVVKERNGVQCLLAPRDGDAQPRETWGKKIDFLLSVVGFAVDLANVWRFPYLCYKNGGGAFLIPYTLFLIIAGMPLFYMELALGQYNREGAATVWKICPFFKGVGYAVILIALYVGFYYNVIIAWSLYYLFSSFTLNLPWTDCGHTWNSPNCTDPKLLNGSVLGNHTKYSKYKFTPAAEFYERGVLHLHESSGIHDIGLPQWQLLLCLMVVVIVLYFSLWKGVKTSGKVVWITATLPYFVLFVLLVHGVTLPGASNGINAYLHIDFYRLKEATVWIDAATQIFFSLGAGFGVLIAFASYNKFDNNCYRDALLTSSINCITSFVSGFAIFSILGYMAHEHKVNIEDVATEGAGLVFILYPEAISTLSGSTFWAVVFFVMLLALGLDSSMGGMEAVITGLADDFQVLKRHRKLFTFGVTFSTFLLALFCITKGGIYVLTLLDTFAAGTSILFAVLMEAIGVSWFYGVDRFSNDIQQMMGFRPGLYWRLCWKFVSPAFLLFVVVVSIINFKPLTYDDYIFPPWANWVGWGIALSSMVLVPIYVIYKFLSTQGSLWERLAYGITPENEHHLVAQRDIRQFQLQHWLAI
Series [15] in a line: Half life in po and iv dosed rat. In kind it is ADME, organism-based. The settings on record: in vivo.
Series [16] can be described thus: Cmax in rat brain at 10 mg/kg, po. Set-up: dose 10 mg/kg, route oral. In kind it is ADME, organism-based.

Each structure is given as a SMILES string. The source made the active and inactive calls. The rule behind the calls is not given here.

Chain of Sodium-dependent dopamine transporter (Q01959 whole entry): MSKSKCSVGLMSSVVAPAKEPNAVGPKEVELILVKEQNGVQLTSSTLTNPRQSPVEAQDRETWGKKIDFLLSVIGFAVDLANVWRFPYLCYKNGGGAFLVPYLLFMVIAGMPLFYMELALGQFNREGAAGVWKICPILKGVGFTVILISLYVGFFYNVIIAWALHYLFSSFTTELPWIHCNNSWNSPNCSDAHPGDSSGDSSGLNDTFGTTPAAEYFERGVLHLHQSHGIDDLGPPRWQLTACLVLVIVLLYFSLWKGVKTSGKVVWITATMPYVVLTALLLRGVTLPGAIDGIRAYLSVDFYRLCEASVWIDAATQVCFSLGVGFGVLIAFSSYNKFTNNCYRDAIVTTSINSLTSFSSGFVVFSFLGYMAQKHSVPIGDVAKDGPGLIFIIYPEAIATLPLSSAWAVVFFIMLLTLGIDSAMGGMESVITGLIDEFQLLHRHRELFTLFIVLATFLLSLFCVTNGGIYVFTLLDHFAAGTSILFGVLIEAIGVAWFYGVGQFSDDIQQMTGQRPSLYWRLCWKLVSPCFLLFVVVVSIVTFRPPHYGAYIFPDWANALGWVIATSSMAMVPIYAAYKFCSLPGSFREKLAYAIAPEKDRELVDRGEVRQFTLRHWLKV

Usually Ki stands for a measure of affinity in units of concentration, obtained from inhibition or displacement. A high value points to lower affinity. By bioavailability is commonly meant dose-corrected exposure relative to a reference, in per cent. Low values mean little systemic uptake, high ones much systemic uptake. As usually defined, the half-life is the time in which the quantity being followed falls by half. A higher half-life goes with slow decline. Take `COc1ccc([C@@H]2CN(C)Cc3cc(OCCCN4CCOC[C@@H]4C)ccc32)cc1`: in [1], the Vd came to 6.8 L/kg. The Activity is 100% in series [2], “Not Active” in series [3], “Not Active” in series [9] and 100% in series [13]. Besides, the result in series [4] and in [11] was inactive. Also, the Ki in [5] was found to be 102 nM; in series [10] it was 5.6 nM; in series [14] it was 121 nM. Also, the concentration in series [6] was determined as 880 nM. The compound also had a clearance in series [7] of 18.1 mL/min/kg. In [8], the Kb is 0.891 nM. Moreover, the bioavailability in series [12] came out at 5%. In addition, the half-life in series [15] was 9 h.

For orientation: Cmax means the highest concentration seen after dosing. In the case of `CSc1ccc(C2CN(C)Cc3cc(OCCCN4CCOCC4)ccc32)cc1` (racemic), the Vd in series [1] is 5.1 L/kg. In addition, the Activity in [2] is recorded as 100%; in [3], “Not Active”; in [9] it was “Not Active”; in series [13] it was 100%. Moreover, the outcome in series [4] and in [11] was inactive. For the same compound, the Ki in series [5] stood at 29 nM; in series [14] it was 106 nM. Further, the concentration in series [6] came out at 670 nM. This compound returned a clearance in series [7] of 14 mL/min/kg. In series [16], this compound registered a Cmax of 9600 nM. The compound also had a bioavailability in [12] of 38%. This compound had a half-life in [15] of 6.6 h.

Consider `CSc1ccc(C2CN(C)Cc3cc(OCCCN4CCC(F)CC4)ccc32)cc1` (racemic), for which the result in [4] and in series [11] was inactive.
